Screening results deposited in PubChem by Johns Hopkins Ion Channel Center.
TRPC6 activator: mouse TRPC6 channel activators, primary screen, cell-based, HEK293, membrane potential dye; Short transient receptor potential channel 6 (Mus musculus), Q61143; HEK293-TRPC6 membrane potential dye fluorescence; active compounds read high; B-score at 10 µM; actives 0.13% (n = 310,000);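 active = B-score of the integrated fluorescence ratio above library mean plus 3 SD, and starting fluorescence ratio within library mean plus 5 SD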;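 also: higher score means more depolarization so channel activation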
Target sequence (Q61143 whole entry, looked up): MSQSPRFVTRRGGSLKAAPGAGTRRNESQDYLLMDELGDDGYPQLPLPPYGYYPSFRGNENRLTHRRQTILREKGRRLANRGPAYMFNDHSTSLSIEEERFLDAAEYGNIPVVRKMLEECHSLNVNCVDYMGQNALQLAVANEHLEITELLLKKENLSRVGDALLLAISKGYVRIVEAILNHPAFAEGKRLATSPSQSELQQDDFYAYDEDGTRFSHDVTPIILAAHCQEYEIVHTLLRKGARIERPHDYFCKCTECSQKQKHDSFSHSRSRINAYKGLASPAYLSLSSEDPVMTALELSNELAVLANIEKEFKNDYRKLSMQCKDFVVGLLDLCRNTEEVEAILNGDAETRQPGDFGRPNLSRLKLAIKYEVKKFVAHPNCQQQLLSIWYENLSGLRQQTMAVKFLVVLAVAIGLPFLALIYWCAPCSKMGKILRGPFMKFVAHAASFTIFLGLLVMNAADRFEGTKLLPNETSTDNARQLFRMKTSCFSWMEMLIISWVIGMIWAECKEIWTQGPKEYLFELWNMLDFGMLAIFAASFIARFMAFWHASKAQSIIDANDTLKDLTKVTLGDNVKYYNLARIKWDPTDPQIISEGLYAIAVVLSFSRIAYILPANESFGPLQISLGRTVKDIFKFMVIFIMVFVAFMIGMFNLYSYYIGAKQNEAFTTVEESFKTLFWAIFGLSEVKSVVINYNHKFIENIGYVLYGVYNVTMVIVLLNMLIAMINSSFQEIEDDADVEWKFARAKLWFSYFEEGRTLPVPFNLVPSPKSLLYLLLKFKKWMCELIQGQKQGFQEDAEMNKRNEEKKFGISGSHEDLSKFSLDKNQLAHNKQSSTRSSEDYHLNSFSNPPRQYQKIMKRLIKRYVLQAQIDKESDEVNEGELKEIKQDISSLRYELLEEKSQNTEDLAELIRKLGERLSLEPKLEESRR
TRPC6 inh: mouse TRPC6 channel inhibitors, primary screen, cell-based, HEK293, membrane potential dye. Short transient receptor potential channel 6 (Mus musculus), Q61143. ACh-evoked depolarization; active compounds read low. B-score at 10 µM. actives 1.1% (n = 310,000). AID 2553, 2010;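 active = B-score under library mean minus 3 SD, initial fluorescence not abnormally high, positive integrated signal ratio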;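 also: B-score derived from integrated fluorescence ratio over the kinetic read; more negative B-score means stronger inhibition of depolarization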
TRPC4 inh: inhibitors of mouse TRPC4 channel, primary screen, Fluo4 calcium, HEK293 TRPC4beta/mu-opioid cells; actives 0.39% (n = 300,000); B-score at 10 µM; Short transient receptor potential channel 4 (Mus musculus), Q9QUQ5; DAMGO-evoked Fluo4 calcium flux; active compounds read low; AID 2247, 2010;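 active = B-score over 3 SD under the library average, no early fluorescence shift, positive overall ratio signal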
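Assay system: HEK293 cells with stable TRPC4beta plus mu-opioid receptor expression; Probe or stimulus: DAMGO in two steps, submaximal then maximal; Dosing: single-point compound dosing; Measured by: Fluo4 calcium-dye fluorescence, kinetic read; Read-out basis: B score from integrated Fluo4 fluorescence ratio.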
TRPC4 act: activators of mouse TRPC4 channel, primary screen, Fluo4 calcium, HEK293 TRPC4beta/mu-opioid cells | Short transient receptor potential channel 4 (Mus musculus), Q9QUQ5 | Fluo4 calcium fluorescence; active compounds read high | B-score at 10 µM | actives 0.49% (n = 310,000);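 active = B-score above 5 SD of library B-scores, and initial fluorescence ratio not above library mean plus 5 SD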;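 also: positive B-score marks a calcium rise read as TRPC4 activation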
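Test system: HEK293 cells stably co-expressing mouse TRPC4beta and mu-opioid receptor | Schedule: Fluo4 dye loading 45 min at room temperature, 110 s recording | Measured by: Kinetic Fluo4 calcium fluorescence, 5 s baseline at 1 Hz | Evaluation: B score of integrated ratio | Controls: Buffer (low) and maximal DAMGO (high)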
TRPC4 potent: positive allosteric modulators of TRPC4, primary screen, cell-based, mouse TRPC4beta, HEK293 mu-opioid, Fluo-4 calcium. Short transient receptor potential channel 4 (Mus musculus), Q9QUQ5. B-score at 10 µM. actives 0.42% (n = 310,000). DAMGO EC20, Fluo-4 Ca2+ flux; active compounds read high;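 active = B-score of calcium response area above 5 SD of library B-scores, with initial fluorescence ratio within 5 SD of library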;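 also: B-score of integrated fluorescence ratio over time as area under calcium response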
HEK293 TRPC6 ctr: parental HEK293 membrane potential modulation, confirmation, counter-screen for TRPC6 modulator project, cell-based | shares compounds with TRPC6 inh | membrane potential dye fluorescence | membrane potential signal change, % at 10 µM | actives 51% (n = 2,400) | AID 488924, 2010;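 active = membrane potential signal moves up or down beyond 5 SD from buffer-only wells, on both duplicate plates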
HEK293 MPD ctr 2: second check of TRPC6 modulator effects in parental HEK293 cells. AID 488926. membrane potential dye fluorescence; after compound, maximal acetylcholine stimulation. inhibition, % at 10 µM. actives 14% (n = 2,400). shares compounds with TRPC6 inh;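 active = membrane potential signal drops by more than 5 SD from the mean control signal, in both duplicate plates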;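 also: plate controls were acetylcholine ECmax control wells for no effect and buffer only wells for full effect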
TRPC4/MOR mod: TRPC4 modulation by TRPC6 hit compounds, confirmation, selectivity assay for TRPC6 modulator project, cell-based, HEK293 TRPC4/mu-opioid, membrane potential dye, mouse; shares compounds with TRPC6 inh; membrane potential fluorescence; percent change from control (negative = decrease, positive = increase), % at 10 µM; actives 69% (n = 2,400); AID 488927, 2010;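 active = membrane potential signal moved up or down beyond 5 SD of buffer control wells, in both duplicate plates, actives on both sides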;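 also: plate controls were assay buffer wells for no effect and DAMGO maximal-effect wells for full effect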
TRPC4 ctr inh 2: second selectivity test of TRPC6 modulators against mouse TRPC4; shares compounds with TRPC6 inh; HEK293 TRPC4/mu-opioid, membrane potential dye fluorescence; stimulated with maximal-effect DAMGO; inhibition, % at 10 µM; actives 55% (n = 2,400); AID 488928;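 active = drop in membrane potential signal beyond 5 SD of the control wells in both duplicate plates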;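 also: TRPC4 counter screen for TRPC6 hits run under conditions tuned for TRPC6 not TRPC4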
TRPC6 inh conf: mouse TRPC6 channel inhibitors, confirmation, HEK293 cells, membrane potential dye, duplicate | shares compounds with TRPC6 inh | ACh-evoked depolarization | inhibition, % at 10 µM | actives 43% (n = 3,300) | AID 488960, 2010;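 active = fluorescence ratio falls more than 5 SD below the full-stimulation control mean, in both duplicate runs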;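 also: integrated fluorescence ratio of peak minus minimum over baseline after agonist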
TRPC6 act confirm: mouse TRPC6 channel activators, confirmation, HEK293 cells, membrane potential dye, duplicate. shares compounds with TRPC6 inh. HEK293-TRPC6 membrane potential dye fluorescence, FDSS. activation, % at 10 µM. actives 11% (n = 2,800). AID 488961, 2010;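 active = ratio signal rise beyond 5 SD above unstimulated control wells' mean, seen in both duplicate runs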;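 also: plate controls were buffer EC0 wells for no effect and acetylcholine ECmax response for full effect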
Numbers without * were called inactive; i = inactive; · = no result shown. Rows were chosen to be rich in hits. Some 2.3% of all compounds tested hit in one or more screens of this group.

SMILES | TRPC6 activator | TRPC6 inh | TRPC4 inh | TRPC4 act | TRPC4 potent | HEK293 TRPC6 ctr | HEK293 MPD ctr 2 | TRPC4/MOR mod | TRPC4 ctr inh 2 | TRPC6 inh conf | TRPC6 act confirm
CC(NS(=O)(=O)/C=C/c1ccccc1)c1ccccc1 (stereo not given) | i | i | i | i | i | · | · | · | · | · | ·
COC(=O)c1ccc(COC(=O)CNC(=O)c2cccs2)cc1 | i | -6.21* | i | i | i | i | i | -8.0%* | i | i | i
CN(C)CCNC(=O)c1ccccc1 | i | i | i | i | i | · | · | · | · | · | ·
CN(C)CCNc1ncnc2c1cnn2-c1ccc(Cl)cc1 | i | -5.2* | i | i | i | i | i | i | 31.0%* | 45.5%* | i
CN1/C(=C\C=O)C(C)(C)c2ccccc21 | i | i | i | i | i | · | · | · | · | · | ·
O=c1c2cn[nH]c2nc(SCc2c(F)cccc2F)n1-c1ccc(Cl)cc1 | i | i | i | i | i | · | · | · | · | · | ·
O=C(CN1CCN(c2ncccn2)CC1)N1CCCC1 | i | -5.33* | i | i | i | i | i | i | i | i | i
Brc1ccccc1/C=N/Nc1ccc2ccccc2n1 | i | -6.2* | i | i | i | i | i | i | 56.5%* | i | i
COC(=O)c1cnn(-c2ccc(F)cc2F)c1/C=N/NC(N)=S | i | i | i | i | i | · | · | · | · | · | ·
O=C(O)c1nccnc1C(=O)Nc1ccc(S(=O)(=O)N2CCOCC2)cc1 | i | i | i | i | i | · | · | · | · | · | ·
CN1CCN(c2nc(-c3ccccn3)nc3ccccc23)CC1 | i | -15.7* | i | i | i | -427.5%* | 81.5%* | -69.5%* | 72.0%* | 73.5%* | i
Cc1ccc(C(=O)Nc2cccc3cccnc23)cc1C | i | i | i | i | i | · | · | · | · | · | ·
Cn1c(N)c(S(=O)(=O)NCc2ccc(F)cc2)c(=O)n(C)c1=O | i | i | i | i | i | · | · | · | · | · | ·
Cc1ccccc1NC(=O)CN1CCC(C(=O)c2ccc3c(c2)OCCO3)CC1 | i | -5.55* | i | i | i | i | i | i | i | i | i
CN1CCN(c2ccccc2NC(=O)COc2ccc(Br)cc2)CC1 | i | -5.09* | i | i | i | i | i | 17.5%* | i | i | i
